Data reported in ChEMBL document CHEMBL1926547, “Structure based drug design, synthesis and evaluation of 4-(benzyloxy)-1-phenylbut-2-yn-1-ol derivatives as 5-lipoxygenase inhibitors” (Eur J Med Chem, 2012).
pIC50: −log10 of the molar value. Active and inactive are the calls of the source. No cut-off for these calls is given here.

Tests used:
[1] = biological target: T1, Polyunsaturated fatty acid 5-lipoxygenase (Homo sapiens, UniProt P09917); assay: Inhibition of 5-LOX assessed as decrease in oxygen concentration using arachidonic acid as substrate by polarigraphic method with Clark's oxygen electrode
T1 sequence (P09917 whole entry): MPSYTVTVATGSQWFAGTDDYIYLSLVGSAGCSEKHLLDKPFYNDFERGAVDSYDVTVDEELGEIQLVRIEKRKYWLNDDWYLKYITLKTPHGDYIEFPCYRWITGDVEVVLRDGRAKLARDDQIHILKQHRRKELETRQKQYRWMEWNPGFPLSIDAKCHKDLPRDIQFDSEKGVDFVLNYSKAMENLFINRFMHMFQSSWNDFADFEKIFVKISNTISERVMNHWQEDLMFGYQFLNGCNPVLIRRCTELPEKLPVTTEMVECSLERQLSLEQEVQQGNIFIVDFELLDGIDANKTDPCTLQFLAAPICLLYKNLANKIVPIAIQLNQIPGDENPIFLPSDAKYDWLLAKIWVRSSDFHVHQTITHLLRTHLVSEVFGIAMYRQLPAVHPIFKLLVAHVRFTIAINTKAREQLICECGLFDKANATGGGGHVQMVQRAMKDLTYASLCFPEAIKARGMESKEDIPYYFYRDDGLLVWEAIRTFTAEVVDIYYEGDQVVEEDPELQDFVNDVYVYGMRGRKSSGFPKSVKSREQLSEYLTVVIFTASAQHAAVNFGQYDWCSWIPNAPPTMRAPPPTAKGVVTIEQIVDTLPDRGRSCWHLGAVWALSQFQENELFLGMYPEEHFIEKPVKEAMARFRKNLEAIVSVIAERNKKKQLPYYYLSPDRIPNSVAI
How it was run: (§1)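 Purified 5-LOX, activity measured polarographically by Clark oxygen electrode as rate of O2 decrease. Enzyme in 100 mM phosphate pH 6.3, 3 mL final, with compound (DMSO stocks, various concentrations); reaction started with arachidonic acid 133 μM, 25 °C; maximal slope used. IC50 from concentration–inhibition curve; each assay repeated thrice.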

[2] = biological target: T1, Polyunsaturated fatty acid 5-lipoxygenase; assay: Inhibition of 5-LOX; how it was run: as §1
HepG2 = assay: Growth inhibition of human HepG2 cells after 48 hrs by MTT assay; assay type: functional; settings: HepG2, 48 h
How it was run: (§2)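 Cells kept in RPMI-1640 + 10% heat-inactivated FBS, penicillin/streptomycin, 2 mM glutamine, 37 °C 5% CO2; seeded 5×10^3/well the day before, washed with PBS, fresh medium. Compounds 0.1–100 μM, 48 h; MTT 4 h at 37 °C, formazan dissolved in DMSO, OD 570 nm. GI50 from dose-survival curves; three experiments in triplicate.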

HaCaT = assay: Cytotoxicity against human HaCaT cells at up to 100 uM after 48 hrs by MTT assay; assay type: cell-based; how it was run: as §2
[3] = biological target: T2, Polyunsaturated fatty acid 5-lipoxygenase (Homo sapiens) (UniProt P09917); assay: Irreversible inhibition of 5-LOX assessed as decrease in oxygen concentration using arachidonic acid as substrate measured after dilution by polarigraphic method with Clark's oxygen electrode
T2 sequence (whole entry): T1 sequence (P09917 whole entry)

COLO 205 = assay: Growth inhibition of human COLO205 cells after 48 hrs by MTT assay; assay type: functional; settings: COLO 205, 48 h; how it was run: as §2
Mus musculus [4] = assay: Antiinflammatory activity against LPS-induced inflammation in BALB/c mouse acute lung injury model assessed as reduction in total cell count bronchoalveolar lavage fluid at 50 mg/kg, ip administered 1 hr prior to LPS challenge measured after 12 hrs by Wright-Giemsa staining based hemocytometry; assay type: functional, organism-based; parameters: dose 50 mg/kg
How it was run: (§3)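 Male BALB/c mice (20–25 g, 6/group), intratracheal LPS 1 mg/kg in PBS under ketamine/xylazine, compound 50 mg/kg ip 1 h prior. At 12 h, lavage three times with 0.5 mL PBS via tracheal cannula; pellet resuspended; total cells by hemocytometer; differentials from ≥200 cells on Wright–Giemsa smear. Mean ± SEM, unpaired t-test.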

Mus musculus [5] = assay: Antiinflammatory activity against LPS-induced inflammation in BALB/c mouse acute lung injury model assessed as reduction in alveolar wall thickening at 50 mg/kg, ip administered 1 hr prior to LPS challenge measured after 12 hrs by hematoxylin and eosin staining based light microscopy
[6] = biological target: T2, Polyunsaturated fatty acid 5-lipoxygenase (Homo sapiens); assay: Irreversible inhibition of 5-LOX assessed as decrease in oxygen concentration using arachidonic acid as substrate at 10-fold increased enzyme concentration pre-incubated for 5 mins before substrate addition by polarigraphic method with Clark's oxygen electrode
How it was run: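 Oxygen-electrode 5-LOX assay run with 10-fold excess enzyme: enzyme and compound incubated 5 min, then reaction initiated with arachidonic acid 133 μM; AA-861 control.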

MDA-MB-231 = assay: Growth inhibition of human MDA-MB-231 cells after 48 hrs by MTT assay; assay type: functional; settings: MDA-MB-231, 48 h; how it was run: as §2
Mus musculus [7] = assay: Antiinflammatory activity against LPS-induced inflammation in BALB/c mouse acute lung injury model assessed as reduction in inflammatory cells infiltration at 50 mg/kg, ip administered 1 hr prior to LPS challenge measured after 12 hrs by hematoxylin and eosin staining based light microscopy; assay type: functional, organism-based; parameters: dose 50 mg/kg
How it was run: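 Male BALB/c mice (20–25 g, 6/group, fasted 8 h) anesthetized with ketamine/xylazine; LPS 25 μg (1 mg/kg) intratracheal in 50 μL PBS; test agent 50 mg/kg ip 1 h before; PBS vehicle controls. At 12 h right lungs inflated, fixed in 10% buffered formaldehyde, paraffin-embedded, H&E stained; infiltration and wall thickening judged by light microscopy.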

[8] = biological target: T2, Polyunsaturated fatty acid 5-lipoxygenase (Homo sapiens); assay: Inhibition of 5-LOX assessed as decrease in oxygen concentration using arachidonic acid as substrate by polarigraphic method with Clark's oxygen electrode in presence of 0.1 mg/mL BSA
How it was run: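 Oxygen-electrode 5-LOX assay (phosphate pH 6.3, 25 °C) with enzyme pre-incubated with BSA 0.1 mg/mL plus compound before starting with arachidonic acid 133 μM; reduced inhibition taken as sign of non-specific binding. AA-861 control.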

Mus musculus [9] = assay: Antiinflammatory activity against LPS-induced inflammation in BALB/c mouse acute lung injury model assessed as reduction in neutrophil count in bronchoalveolar lavage fluid at 50 mg/kg, ip administered 1 hr prior to LPS challenge measured after 12 hrs by Wright-Giemsa staining based hemocytometry; assay type: functional, organism-based; parameters: dose 50 mg/kg; how it was run: as §3
Mus musculus [10] = assay: Antiinflammatory activity against LPS-induced inflammation in BALB/c mouse acute lung injury model assessed as reduction in macrophage count in bronchoalveolar lavage fluid at 50 mg/kg, ip administered 1 hr prior to LPS challenge measured after 12 hrs by Wright-Giemsa staining based hemocytometry; assay type: functional, organism-based; parameters: dose 50 mg/kg; how it was run: as §3
Mus musculus [11] = assay: Antiinflammatory activity against LPS-induced inflammation in BALB/c mouse acute lung injury model assessed as reduction in wet/dry ratio of lung at 50 mg/kg, ip administered 1 hr prior to LPS challenge measured after 12 hrs; assay type: functional, organism-based; parameters: dose 50 mg/kg
How it was run: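 In BALB/c males given intratracheal LPS (1 mg/kg) after ip dosing at 50 mg/kg 1 h earlier, left lungs excised at 12 h, rinsed thrice in PBS, blotted, weighed, oven-dried at 72 °C for 36–48 h and reweighed; wet/dry ratio indicates edema. Six mice per group.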

Mus musculus [12] = assay: Antiinflammatory activity against LPS-induced inflammation in BALB/c mouse acute lung injury model assessed as reduction in protein level in bronchoalveolar lavage fluid at 50 mg/kg, ip administered 1 hr prior to LPS challenge measured after 12 hrs by Bradford assay; assay type: functional, organism-based; parameters: dose 50 mg/kg
How it was run: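 Mouse LPS lung-injury model as described (BALB/c males, intratracheal LPS 1 mg/kg, compound 50 mg/kg ip 1 h beforehand). BAL fluid collected 12 h post-challenge, centrifuged 3000 rpm 10 min at 4 °C; supernatant stored −70 °C; protein by Bradford, expressed as mg/mL BALF. Six mice per group.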

Compound | pIC50 [1] | GI50 (HepG2) [µM] | GI50 (COLO 205) [µM] | GI50 (MDA-MB-231) [µM] | further results
CCCC(O)C#CCOCc1ccccc1 (stereo not given) | – | – | – | – | pIC50 [2]: 3.12
CSc1ccc(COCC#CC(O)c2ccc(F)cc2)cc1 (stereo not given) | 4.92 | 31 | 22 | 20 | Activity (HaCaT): Non-toxic; inhibition [3]: Active; inhibition [6]: Active; fold change (FC) [8]: 1
CC1=C(C)C(=O)C(CCCCC#CCCCC#CCO)=C(C)C1=O [DOCEBENONE] | 5.77 | – | – | – | –
CSc1ccc(COCC#CC(O)c2ccc(C#N)cc2)cc1 (stereo not given) | 4.39 | 54 | 71 | 62 | –
Cc1ccc(-c2cc(C(F)(F)F)nn2-c2ccc(S(N)(=O)=O)cc2)cc1 | – | – | – | – | inhibition (Mus musculus [4]): Active; inhibition (Mus musculus [5]): Active; inhibition (Mus musculus [7]): Active; inhibition (Mus musculus [9]): Active; inhibition (Mus musculus [10]): Active; Activity (Mus musculus [11]): Active; inhibition (Mus musculus [12]): Active
CSc1ccc(COCC#CC(O)c2cccc([N+](=O)[O-])c2)cc1 (stereo not given) | 4.21 | 54 | 71 | 62 | –
OC(C#CCOCc1ccccc1)c1ccccc1 (stereo not given) | < 4.00 | – | – | – | –
CCCCCC(O)C#CCOCc1ccc(SC)cc1 (stereo not given) | < 4.00 | – | – | – | –

Further lines, with some results ahead:

pIC50 [1] | GI50 (HepG2) [µM] | GI50 (COLO 205) [µM] | GI50 (MDA-MB-231) [µM] | Compound | further results
4.10 | – | – | – | COc1ccc(C(O)C#CCOCc2ccc(SC)cc2)cc1OC (stereo not given) | –
< 4.00 | – | – | – | COc1ccc(C(O)C#CCOCc2ccc(SC)cc2)cc1 (stereo not given) | –
4.16 | – | – | – | COc1cccc(C(O)C#CCOCc2ccc(SC)cc2)c1OC (stereo not given) | –
4.14 | – | – | – | COc1ccc(C(O)C#CCOCc2ccc(SC)cc2)c(OC)c1OC (stereo not given) | –
5.10 | 22 | 12 | 15 | CSc1ccc(COCC#CC(O)c2ccc(C(C)C)cc2)cc1 (stereo not given) | Activity (HaCaT): Non-toxic; inhibition [3]: Active; inhibition (Mus musculus [4]): Active; inhibition (Mus musculus [5]): Active; inhibition [6]: Active; inhibition (Mus musculus [7]): Active; fold change (FC) [8]: 1; inhibition (Mus musculus [9]): Active; inhibition (Mus musculus [10]): Active; Activity (Mus musculus [11]): Active; inhibition (Mus musculus [12]): Active
4.10 | 100 | 100 | 100 | COc1cc(C(O)C#CCOCc2ccc(SC)cc2)cc(OC)c1OC (stereo not given) | –
